Experimental data from ChEMBL document CHEMBL4433210, “Synthesis and Evaluation of Bifunctional Aminothiazoles as Antiretrovirals Targeting the HIV-1 Nucleocapsid Protein” (ACS Med Chem Lett, 2019).
The source made the active and inactive calls.

What was measured:
[1] = test system: Human immunodeficiency virus 1; assay: Antiviral activity against wild type HIV1 NL4-3 infected in human TZM-bl cells assessed as reduction in viral replication after 48 hrs by bright Glo-luciferase reporter gene assay based BiCycle assay; assay type: functional, organism-based; conditions: Human immunodeficiency virus 1, NL4-3, TZM-bl
Outline: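 BiCycle format: MT-2 cells infected with wild-type NL4-3 in the presence of compound dilutions. Virus produced in this first round was then quantified by infecting TZM-bl cells. IC50 was derived from the dose-response data.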

[2] = test system: Human immunodeficiency virus 1; assay: Antiviral activity against wild-type HIV1 NL4-3 infected in human TZM-bl cells treated with compound assessed as reduction in viral replication after 48 hrs by bright Glo-luciferase reporter gene assay based monocycle assay; conditions: Human immunodeficiency virus 1, NL4-3
[3] = test system: Human immunodeficiency virus 1; assay: Antiviral activity against wild-type HIV1 NL4-3 infected infected in human MT2 cells assessed as reduction in HIV1 integrated DNA at 1 uM and measured after 30 hrs post infection by Alu-LTR PCR protocol based method; assay type: functional, organism-based
Outline: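 MT-2 cells were infected with NL4-3 at MOI 0.1 and incubated with test or reference agents at 20, 5 or 1 μM. Real-time PCR measured integrated HIV-1 DNA and intracellular and extracellular genomic HIV-1 RNA at 30 h post-infection. Levels are expressed as a percentage of the no-drug control culture.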

[4] = Inhibition of synthesized Nucleocapsid protein (11 to 55 residues) assessed as reduction in NC-induced cTAR DNA destabilization pre-treated with cTAR and Nucleocapsid (11-55) for 15 mins followed by compound addition at 10 uM by spectroflurometry relative to control
Outline: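 NC chaperone inhibition assay: fluorescence monitoring of NC-induced destabilization of cTAR DNA labelled with Alexa488 at the 5′ end and Dabcyl quencher at the 3′ end. Compound is tested at 10 μM.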

[5] = Cytotoxicity against human PBMC cells assessed as reduction in cell viability after 7 days by MTS assay; assay type: cell-based; conditions: read-out: TD50
Outline: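 Cytotoxicity in peripheral blood mononuclear cells by MTS assay, giving TD50. Only compounds that met the BiCycle IC50 ≤ 5 μM criterion and were positive in the NC inhibition assay were tested.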

[6] = Selectivity index, ratio of TD50 for cytotoxicity aginst human PBMC cells to IC50 for antiviral activity against wild type HIV1 NL4-3 infected in human TZM-bl cells assessed as reduction in viral replication after 48 hrs by bright Glo-luciferase reporter gene assay based BiCycle assay; assay type: toxicity, cell-based; conditions: read-out: Selectivity Index
Outline: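 SI calculated as TD50 from the PBMC MTS assay divided by IC50 from the BiCycle antiviral assay (MT-2 infection followed by TZM-bl read-out).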

[7] = test system: Human immunodeficiency virus 1; assay: Antiviral activity against HIV1 11808 harboring protease L10F/K20T/V32I/L33F/I54V/G73S/I84V/L89V/L90M mutant infected in human TZM-bl cells infected with supernatants from virus-infected human MT2 cells treated with compound for 72 hrs assessed as reduction in viral replication after 48 hrs by bright Glo-luciferase reporter gene assay; assay type: functional, organism-based; conditions: Human immunodeficiency virus 1, 11808
Outline: (§1)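 BiCycle assay: MT-2 cells infected with a drug-resistant HIV-1 strain in the presence of compound dilutions. Virus produced in this first round is then measured by infecting TZM-bl cells. The readout is IC50.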

[8] = test system: Human immunodeficiency virus 1; assay: Antiviral activity against HIV1 12465 harboring protease M46I/I54V/Q58E/T74P/V82L/L90M mutant infected in human TZM-bl cells infected with supernatants from virus-infected human MT2 cells treated with compound for 72 hrs assessed as reduction in viral replication after 48 hrs by bright Glo-luciferase reporter gene assay; assay type: functional, organism-based; conditions: Human immunodeficiency virus 1, 12465; outline: as §1
[9] = test system: Human immunodeficiency virus 1; assay: Antiviral activity against HIV1 7400 harboring nucleoside reverse transcriptase M41L/D67N/M184V/L210W/T215Y mutant infected in human TZM-bl cells infected with supernatants from virus-infected human MT2 cells treated with compound for 72 hrs assessed as reduction in viral replication after 48 hrs by bright Glo-luciferase reporter gene assay; assay type: functional, organism-based; conditions: Human immunodeficiency virus 1, 7400; outline: as §1
[10] = test system: Human immunodeficiency virus 1; assay: Antiviral activity against HIV1 7401 harboring nucleoside reverse transcriptase M41L/E44D/D67N/T69D/M184V/L210W/T215Y mutant infected in human TZM-bl cells infected with supernatants from virus-infected human MT2 cells treated with compound for 72 hrs assessed as reduction in viral replication after 48 hrs by bright Glo-luciferase reporter gene assay; assay type: functional, organism-based; conditions: Human immunodeficiency virus 1, 7401; outline: as §1
[11] = test system: Human immunodeficiency virus 1; assay: Antiviral activity against HIV1 12231 harboring non-nucleoside reverse transcriptase 103N/179F/181C mutant infected in human TZM-bl cells infected with supernatants from virus-infected human MT2 cells treated with compound for 72 hrs assessed as reduction in viral replication after 48 hrs by bright Glo-luciferase reporter gene assay; assay type: functional, organism-based; conditions: Human immunodeficiency virus 1, 12231; outline: as §1
[12] = test system: Human immunodeficiency virus 1; assay: Antiviral activity against HIV1 12229 harboring non-nucleoside reverse transcriptase L100I/K103N/H221Y mutant infected in human TZM-bl cells infected with supernatants from virus-infected human MT2 cells treated with compound for 72 hrs assessed as reduction in viral replication after 48 hrs by bright Glo-luciferase reporter gene assay; assay type: functional, organism-based; conditions: Human immunodeficiency virus 1, 12229; outline: as §1
[13] = test system: Human immunodeficiency virus 1; assay: Antiviral activity against HIV1 11845 harboring integrase 140S/148H double mutant infected in human TZM-bl cells infected with supernatants from virus-infected human MT2 cells treated with compound for 72 hrs assessed as reduction in viral replication after 48 hrs by bright Glo-luciferase reporter gene assay; assay type: functional, organism-based; conditions: Human immunodeficiency virus 1, 11845; outline: as §1
[14] = test system: Human immunodeficiency virus 1; assay: Selectivity ratio of IC50 for HIV1 11808 harboring protease L10F/K20T/V32I/L33F/I54V/G73S/I84V/L89V/L90M mutant infected in human MT2 cells to IC50 for HIV1 NL4-3 infected in human MT2 cells; assay type: functional
Outline: (§2)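 Fold change is the IC50 against the resistant strain divided by the IC50 against the wild-type NL4–3 reference. Both IC50 values come from the BiCycle assay (MT-2 infection, then TZM-bl readout of progeny virus).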

[15] = test system: Human immunodeficiency virus 1; assay: Selectivity ratio of IC50 for HIV1 12465 harboring protease M46I/I54V/Q58E/T74P/V82L/L90M mutant infected in human MT2 cells to IC50 for HIV1 NL4-3 infected in human MT2 cells; assay type: functional; outline: as §2
[16] = test system: Human immunodeficiency virus 1; assay: Selectivity ratio of IC50 for HIV1 7400 harboring nucleoside reverse transcriptase M41L/D67N/M184V/L210W/T215Y mutant infected in human MT2 cells to IC50 for HIV1 NL4-3 infected in human MT2 cells; assay type: functional; outline: as §2
[17] = test system: Human immunodeficiency virus 1; assay: Selectivity ratio of IC50 for HIV1 7401 harboring nucleoside reverse transcriptase M41L/E44D/D67N/T69D/M184V/L210W/T215Y mutant infected in human MT2 cells to IC50 for HIV1 NL4-3 infected in human MT2 cells; assay type: functional; outline: as §2
[18] = test system: Human immunodeficiency virus 1; assay: Selectivity ratio of IC50 for HIV1 12231 harboring non-nucleoside reverse transcriptase 103N/179F/181C mutant infected in human MT2 cells to IC50 for HIV1 NL4-3 infected in human MT2 cells; assay type: functional; outline: as §2
[19] = test system: Human immunodeficiency virus 1; assay: Selectivity ratio of IC50 for HIV1 12229 harboring non-nucleoside reverse transcriptase L100I/K103N/H221Y mutant infected in human MT2 cells to IC50 for HIV1 NL4-3 infected in human MT2 cells; assay type: functional; outline: as §2
[20] = test system: Human immunodeficiency virus 1; assay: Selectivity ratio of IC50 for HIV1 11845 harboring integrase 140S/148H double mutant mutant infected in human MT2 cells to IC50 for HIV1 NL4-3 infected in human MT2 cells; assay type: functional; outline: as §2

## Nc1nc(CC(=O)NCCNC(=O)c2ccc(COc3ccccc3-c3csc(N)n3)cc2)cs1
[1]
  IC50: > 100 µM
[2]
  IC50: > 100 µM

## Cc1nnc(C(=O)NC(C)(C)c2nc(C(=O)NCc3ccc(F)cc3)c(O)c(=O)n2C)o1
[3]
  Activity: Active

## Nc1nc(-c2ccc(OCc3cccc(C(=O)N4CCN(C(=O)c5ccc(COc6ccccc6-c6csc(N)n6)cc5)CC4)c3)cc2)cs1
[1]
  IC50: 28 µM
[4]
  inhibition: 15%
[2]
  IC50: > 50 µM

## Nc1nc(-c2ccc(OCc3cccc(C(=O)NCCCCNC(=O)c4ccc(COc5ccccc5-c5csc(N)n5)cc4)c3)cc2)cs1
[1]
  IC50: 5 µM
[4]
  inhibition: 19%
[5]
  CC50 at 168 h: > 100 µM
[6]
  selectivity ratio at 48 h: > 20
[2]
  IC50: 16 µM

## Nc1nc(-c2ccc(OCc3cccc(C(=O)NCCNC(=O)c4ccc(COc5ccccc5-c5csc(N)n5)cc4)c3)cc2)cs1.O=C(O)C(F)(F)F.O=C(O)C(F)(F)F
[1]
  IC50: 1.3 µM
[4]
  inhibition: 24%
[5]
  CC50 at 168 h: 30 µM
[6]
  selectivity ratio at 48 h: 23
[7]
  IC50: 2100 nM
[8]
  IC50: 1200 nM
[9]
  IC50: 800 nM
[10]
  IC50: 1200 nM
[11]
  IC50: 0.8 µM
[12]
  IC50: 2200 nM
[13]
  IC50: 1000 nM
[14]
  Ratio IC50: 1.3
[15]
  Ratio IC50: 0.9
[16]
  Ratio IC50: 0.6
[17]
  Ratio IC50: 0.9
[18]
  Ratio IC50: 0.6
[19]
  Ratio IC50: 1.7
[20]
  Ratio IC50: 0.8
[2]
  IC50: 5 µM

## Nc1nc(-c2ccc(C(=O)NCCCNC(=O)c3ccc(COc4ccccc4-c4csc(N)n4)cc3)cc2)cs1
[1]
  IC50: 15 µM
[4]
  inhibition: 15%
[2]
  IC50: 12 µM

## Nc1ccc(NCCNC(=O)c2ccc(COc3ccccc3-c3csc(N)n3)cc2)nc1.O=C(O)C(F)(F)F.O=C(O)C(F)(F)F.O=C(O)C(F)(F)F
[1]
  IC50: 3.8 µM
[4]
  inhibition: 15%
[5]
  CC50 at 168 h: 45 µM
[6]
  selectivity ratio at 48 h: 12
[7]
  IC50: 3000 nM
[8]
  IC50: 6000 nM
[9]
  IC50: 1500 nM
[10]
  IC50: 2700 nM
[11]
  IC50: 5 µM
[12]
  IC50: 12000 nM
[13]
  IC50: 2300 nM
[14]
  Ratio IC50: 0.8
[15]
  Ratio IC50: 1.6
[16]
  Ratio IC50: 0.4
[17]
  Ratio IC50: 0.7
[18]
  Ratio IC50: 1.3
[19]
  Ratio IC50: 3.1
[20]
  Ratio IC50: 0.6
[2]
  IC50: > 50 µM

## Nc1nc(-c2ccc(OCc3cccc(C(=O)NCCNC(=O)c4ccc(COc5ccc(F)cc5-c5csc(N)n5)cc4)c3)cc2)cs1.O=C(O)C(F)(F)F.O=C(O)C(F)(F)F
[1]
  IC50: 1.1 µM
[4]
  inhibition: 16%
[5]
  CC50 at 168 h: > 50 µM
[6]
  selectivity ratio at 48 h: > 45
[7]
  IC50: 800 nM
[8]
  IC50: 2000 nM
[9]
  IC50: 1100 nM
[10]
  IC50: 600 nM
[11]
  IC50: 4 µM
[12]
  IC50: 900 nM
[13]
  IC50: 3000 nM
[14]
  Ratio IC50: 0.7
[15]
  Ratio IC50: 1.8
[16]
  Ratio IC50: 1
[17]
  Ratio IC50: 0.5
[18]
  Ratio IC50: 3.6
[19]
  Ratio IC50: 0.8
[20]
  Ratio IC50: 2.7
[2]
  IC50: > 50 µM

## Nc1nc(-c2ccccc2OCc2ccc(C(=O)NCCN3CCOCC3)cc2)cs1
[1]
  IC50: > 100 µM
[2]
  IC50: > 100 µM

## Nc1nc(-c2ccc(OCc3cccc(C(=O)NCCNC(=O)c4ccc(COc5cccc6sc(N)nc56)cc4)c3)cc2)cs1
[1]
  IC50: 37 µM
[4]
  inhibition: 17%
[2]
  IC50: > 50 µM

## Nc1ccc(NCCNS(=O)(=O)c2ccc(COc3ccccc3-c3csc(N)n3)cc2)nc1
[1]
  IC50: > 100 µM
[2]
  IC50: > 100 µM

## Nc1nc(-c2ccccc2OCc2ccc(C(=O)NCCCNc3ccc([N+](=O)[O-])cn3)cc2)cs1
[1]
  IC50: 12 µM
[4]
  inhibition: 21%
[2]
  IC50: 28 µM

## Nc1nc(-c2ccc(C(=O)NCCNC(=O)c3ccc(COc4ccccc4-c4csc(N)n4)cc3)cc2)cs1
[1]
  IC50: 5 µM
[4]
  inhibition: inactive
[2]
  IC50: 30 µM

## Nc1nc(CCc2nc(-c3ccc(COc4ccccc4-c4csc(N)n4)cc3)no2)cs1
[1]
  IC50: 6 µM
[4]
  inhibition: inactive
[2]
  IC50: 35 µM

## Nc1nc(-c2ccc(OCc3cccc(C(=O)NCCCNC(=O)c4ccc(COc5ccccc5-c5csc(N)n5)cc4)c3)cc2)cs1
[1]
  IC50: 12 µM
[4]
  inhibition: 16%
[2]
  IC50: > 50 µM

## Nc1nc(-c2ccc(OCc3cccc(C(=O)NCCNC(=O)c4ccc(COc5ccccc5-c5coc(N)n5)cc4)c3)cc2)co1
[1]
  IC50: 6.2 µM
[4]
  inhibition: 21%
[2]
  IC50: > 50 µM

## Nc1nc(CCNC(=O)c2ccc(COc3ccccc3-c3csc(N)n3)cc2)cs1
[1]
  IC50: 36 µM
[4]
  inhibition: 16%
[2]
  IC50: > 50 µM
